≈ marks a conversion by molar mass, not a printed value. Calls of active or inactive are those of the source. The rule behind the calls is not given here.
Tests used:
Staphylococcus aureus [1] = assay: AUBKC (0 to 48 hrs) in methicillin-sensitive Staphylococcus aureus 5956 infected in in vitro pharmacokinetic model at 750 mg, iv every 8 hrs using 10^6 CFU/ml inoculum; assay type: functional
Staphylococcus aureus [2] = assay: Antibacterial activity against methicillin-resistant Staphylococcus aureus 33827 by broth dilution method; assay type: functional
Summary of the method: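 Standard CLSI broth dilution MIC.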

Staphylococcus aureus [3] = assay: Antibacterial activity against methicillin-resistant Staphylococcus aureus 33827 infected in in vitro pharmacokinetic model assessed as reduction in viable count at 1500 mg, iv every 8 hrs measured after 36 hrs using 10^8 CFU/ml inoculum; assay type: functional
Summary of the method: (§1)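 Single-compartment dilutional in vitro PK model, 10% Mueller-Hinton broth, 37°C, stirred, dilution 132 ml/h. […] Inoculum 10^6 CFU/ml (added 45 min pre-dose) or 10^8 CFU/ml (run overnight). Viable counts by spiral plating, beta-lactamase neutralization, detection limit 10^2 CFU/ml. At least triplicate.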

Staphylococcus aureus [4] = assay: Antibacterial activity against methicillin-resistant Staphylococcus aureus 33815 infected in in vitro pharmacokinetic model assessed as reduction in viable count at 750 mg, iv every 8 hrs measured after 24 hrs using 10^6 CFU/ml inoculum; assay type: functional
Summary of the method: (§2)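 Single-compartment dilutional in vitro PK model, 37°C, stirred, in 10% Mueller-Hinton broth. […] Inoculum 10^6 CFU/ml from a 24-h plate culture was added 45 min before dosing. Viable counts by spiral plating on nutrient agar with β-lactamase neutralization. Log change was taken from time 0; detection limit 10^2 CFU/ml; at least triplicate.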

Staphylococcus aureus [5] = assay: Antibacterial activity against methicillin-resistant Staphylococcus aureus 33827 infected in in vitro pharmacokinetic model assessed as reduction in viable count at 1500 mg, iv every 8 hrs measured after 48 hrs using 10^6 CFU/ml inoculum; assay type: functional; summary of the method: as §1
Staphylococcus aureus [6] = assay: T>MIC for 1-log drop in count in methicillin-resistant Staphylococcus aureus 33815 in in vitro pharmacokinetic model after 24 hrs using 10^8 CFU/ml inoculum; assay type: functional
Staphylococcus aureus [7] = assay: Antibacterial activity against methicillin-resistant Staphylococcus aureus 33827 assessed as viable count at 4 times of MIC after 48 hrs using 10^6 CFU/ml inoculum; assay type: functional, organism-based
Staphylococcus aureus [8] = assay: Antibacterial activity against methicillin-resistant Staphylococcus aureus 33815 in in vitro pharmacokinetic model assessed as viable count at 4 times of MIC; assay type: functional
Summary of the method: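 Preexposure population analysis profile: model sample at time zero plated on nutrient agar with tomopenem at multiples of the MIC. Growth counted as log CFU/ml, detection limit 2 log10.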

Staphylococcus aureus [9] = assay: Antibacterial activity against methicillin-resistant Staphylococcus aureus 33820 infected in in vitro pharmacokinetic model assessed as reduction in viable count at 1500 mg, iv every 8 hrs measured after 48 hrs using 10^6 CFU/ml inoculum; assay type: functional; summary of the method: as §2
Staphylococcus aureus [10] = assay: AUBKC (0 to 24 hrs) in methicillin-resistant Staphylococcus aureus 33820 infected in in vitro pharmacokinetic model at 1500 mg, iv every 8 hrs using 10^6 CFU/ml inoculum; assay type: functional
Summary of the method: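 Single-compartment dilutional in vitro PK model at 37°C in 10% Mueller-Hinton broth, stirred, flow 132 ml/h. […] Inoculum 10^6 CFU/ml added 45 min before dosing, or 10^8 CFU/ml run overnight. Viable counts with β-lactamase neutralisation. AUBKC by log-linear trapezoidal rule, at least triplicate.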

Staphylococcus aureus [11] = assay: T>MIC for 2-log drop in count in methicillin-resistant Staphylococcus aureus 33827 in in vitro pharmacokinetic model after 24 hrs using 10^8 CFU/ml inoculum; assay type: functional
Staphylococcus aureus [12] = assay: Antibacterial activity against methicillin-resistant Staphylococcus aureus 33820 infected in in vitro pharmacokinetic model assessed as time required to 99% killing at 750 mg, iv every 8 hrs using 10^6 CFU/ml inoculum; assay type: functional
Staphylococcus aureus [13] = assay: Antibacterial activity against methicillin-resistant Staphylococcus aureus 33921 in in vitro pharmacokinetic model assessed as viable count at 6 times of MIC; assay type: functional
Summary of the method: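 Preexposure population analysis: time-zero model samples plated on nutrient agar without drug and with drug at multiples of the 10% broth MIC. Growth reported as log CFU/ml, detection limit 2 log10.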

Staphylococcus aureus [14] = assay: Antibacterial activity against methicillin-resistant Staphylococcus aureus 33922 infected in in vitro pharmacokinetic model assessed as reduction in viable count at 1500 mg, iv every 8 hrs measured after 24 hrs using 10^6 CFU/ml inoculum; assay type: functional
Staphylococcus aureus [15] = assay: Antibacterial activity against methicillin-resistant Staphylococcus aureus 33829 by broth dilution method; assay type: functional
Summary of the method: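 MIC by CLSI broth dilution, or by broth dilution in 10% Mueller-Hinton broth at nondoubling dilutions.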

Staphylococcus aureus [16] = assay: Antibacterial activity against methicillin-resistant Staphylococcus aureus 33815 infected in in vitro pharmacokinetic model assessed as time required to 99% killing at 750 mg, iv every 8 hrs using 10^8 CFU/ml inoculum; assay type: functional
Summary of the method: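 T99 and T99.9 were taken as the times for the count to fall 99% or 99.9% from time 0, using serial viable counts over 48 h. Inoculum was 10^8 CFU/ml, grown overnight in the model before dosing.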

Staphylococcus aureus [17] = assay: Antibacterial activity against methicillin-resistant Staphylococcus aureus 33815 infected in in vitro pharmacokinetic model assessed as time required to 99.9% killing at 750 mg, iv every 8 hrs using 10^6 CFU/ml inoculum; assay type: functional
Staphylococcus aureus [18] = assay: Antibacterial activity against methicillin-sensitive Staphylococcus aureus 5956 infected in in vitro pharmacokinetic model assessed as time required to 99.9% killing at 1500 mg, iv every 8 hrs using 10^6 CFU/ml inoculum; assay type: functional
Staphylococcus aureus [19] = assay: Antibacterial activity against methicillin-resistant Staphylococcus aureus 33829 infected in in vitro pharmacokinetic model assessed as time required to 99% killing at 1500 mg, iv every 8 hrs using 10^6 CFU/ml inoculum; assay type: functional; summary of the method: as §1
Staphylococcus aureus [20] = assay: Antibacterial activity against methicillin-resistant Staphylococcus aureus 33827 infected in in vitro pharmacokinetic model assessed as time required to 99% killing at 750 mg, iv every 8 hrs using 10^8 CFU/ml inoculum; assay type: functional; summary of the method: as §1
Staphylococcus aureus [21] = assay: Antibacterial activity against methicillin-sensitive Staphylococcus aureus 5956 infected in in vitro pharmacokinetic model assessed as reduction in viable count at 1500 mg, iv every 8 hrs measured after 24 hrs using 10^6 CFU/ml inoculum; assay type: functional
Staphylococcus aureus [22] = assay: Antibacterial activity against methicillin-sensitive Staphylococcus aureus 5956 infected in in vitro pharmacokinetic model assessed as reduction in viable count at 1500 mg, iv every 8 hrs measured after 48 hrs using 10^6 CFU/ml inoculum; assay type: functional
Staphylococcus aureus [23] = assay: T>MIC for 2-log drop in count in methicillin-resistant Staphylococcus aureus 33829 in in vitro pharmacokinetic model after 24 hrs using 10^6 CFU/ml inoculum; assay type: functional
Staphylococcus aureus [24] = assay: T>MIC for 1-log drop in count in methicillin-sensitive Staphylococcus aureus 5956 in in vitro pharmacokinetic model after 24 hrs using 10^6 CFU/ml inoculum; assay type: functional
Summary of the method: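 Dose-ranging: 7–13 simulated regimens per strain giving T>MIC of 0–100% (MIC from 10% MHB), at 106 or 10^8 CFU/ml as stated.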

Staphylococcus aureus [25] = assay: Antibacterial activity against methicillin-resistant Staphylococcus aureus 33815 infected in in vitro pharmacokinetic model assessed as reduction in viable count at 1500 mg, iv every 8 hrs measured after 36 hrs using 10^6 CFU/ml inoculum; assay type: functional; summary of the method: as §2

C[C@@H](O)[C@H]1C(=O)N2C(C(=O)O)=C(S[C@H]3C[C@@H](C(=O)N4CC[C@H](NC(=O)CNC(=N)N)C4)N(C)C3)[C@H](C)[C@H]12 [TOMOPENEM]
AUBC (Staphylococcus aureus [1]): 27.6 log10CFU/ml.hr | MIC (Staphylococcus aureus [2]): 2 µg/mL (≈ 3.72 µM) | log10CFU/ml (Staphylococcus aureus [3]): 6 | log10CFU/ml (Staphylococcus aureus [4]): 4.2 | log10CFU/ml (Staphylococcus aureus [5]): 3.6 | fT>MIC (Staphylococcus aureus [6]): 1% | Activity (Staphylococcus aureus [7]): inactive | log10CFU/ml (Staphylococcus aureus [8]): <2 | log10CFU/ml (Staphylococcus aureus [9]): 4.2 | AUBC (Staphylococcus aureus [10]): 23.4 log10CFU/ml.hr | fT>MIC (Staphylococcus aureus [11]): 39.6% | Time (Staphylococcus aureus [12]): 7 h | log10CFU/ml (Staphylococcus aureus [13]): < 2 | log10CFU/ml (Staphylococcus aureus [14]): 4.2 | MIC (Staphylococcus aureus [15]): 2 µg/mL (≈ 3.72 µM) | Time (Staphylococcus aureus [16]): 16 h | Time (Staphylococcus aureus [17]): 12 h | Time (Staphylococcus aureus [18]): 8 h | Time (Staphylococcus aureus [19]): 7 h | Time (Staphylococcus aureus [20]): 12 h | log10CFU/ml (Staphylococcus aureus [21]): 4.4 | log10CFU/ml (Staphylococcus aureus [22]): 4.4 | fT>MIC (Staphylococcus aureus [23]): 20.8% | fT>MIC (Staphylococcus aureus [24]): 7.4% | log10CFU/ml (Staphylococcus aureus [25]): 4.2

Source: ChEMBL document CHEMBL1255300, “Pharmacodynamics of the antibacterial effect and emergence of resistance to tomopenem, formerly RO4908463/CS-023, in an in vitro pharmacokinetic model of Staphylococcus aureus infection” (Antimicrob Agents Chemother, 2008)
